# Experimental data of several laboratories.
# Effect on: cell growth or viability
Compound,cell line,test,setting,quantity,value
COc1ccc2/c(=N/c3ccccc3NC(=O)N3CCOCC3)cc(-c3ccc4c(c3)OCCO4)oc2c1,MDA-MB-468,CCK-8,1 µM,inhibition,18.7%
CN(C)CCNC(=O)c1ccc(-c2nc3ccc4[nH]ncc4c3c3c2CCCC3)cc1,MV4-11,resazurin,72 h,GI50,25 nM
COc1ccc2/c(=N/c3ccccc3NC(=O)[C@@H](N)C(C)(C)C)cc(-c3ccc4c(c3)OCCO4)oc2c1,MDA-MB-468,CCK-8,1 µM,inhibition,10.8%
CCN(Cc1ccccc1C)c1ccc(CO)c(Cl)c1,RBE,ATP luminescence,"46 µM, 72 h",inhibition,87%
O=C(CCCCCCSc1ccc2ccccc2c1)NO,HBL1,ATP luminescence,"0.5 µM, 5 days",viability,113%
CN(C)CCN(C)C(=O)c1ccc(-c2nc3ccc4[nH]ncc4c3c3c2CCCCC3)cn1,MV4-11,resazurin,72 h,GI50,581 nM
COCCC(=O)Nc1ccccc1/N=c1\cc(-c2ccc3nc(N)oc3c2)oc2ccccc12,MDA-MB-468,CCK-8,1 µM,inhibition,0.9%
OCc1ccc(-c2nn(Cc3ccccc3)c3ccc(F)cc23)o1,RBE,ATP luminescence,,IC50,977 nM
NCC(=O)Nc1ccccc1/N=c1\cc(-c2ccc3c(c2)OCCO3)oc2ccccc12,MDA-MB-468,CCK-8,1 µM,inhibition,4.61%
CCN(Cc1c(F)cccc1OC)c1ccc(CO)c(Cl)c1,RBE,ATP luminescence,"46 µM, 72 h",inhibition,65%
CN1CCN(C(=O)c2ccc(-c3nc4ccc5[nH]ncc5c4c4c3CCCC4)cc2)CC1,MV4-11,resazurin,72 h,GI50,1300 nM
OCc1ccc(-c2nn(Cc3ccccn3)c3cccnc23)o1,RBE,ATP luminescence,"46 µM, 72 h",inhibition,76%
CC(=O)OC[C@H]1O[C@@H](n2cnc(N)nc2=O)[C@H](OC(C)=O)[C@@H]1OC(C)=O,HBL1,ATP luminescence,"1 µM, 5 days",viability,94.3%
Cc1n[nH]c2ccc3nc(-c4ccc(C(=O)NCCN5CCCC5)cc4)c4c(c3c12)CCCC4,MV4-11,resazurin,72 h,GI50,428 nM
COc1ncccc1Cn1nc(-c2ccc(CO)o2)c2ccccc21,RBE,ATP luminescence,,IC50,229 nM
CN(C)CCN(C)C(=O)c1ccc(-c2nc3ccc4[nH]ncc4c3c3c2CCCCC3)nc1,MV4-11,resazurin,72 h,GI50,1200 nM
Nc1nc2ccc(-c3c/c(=N\c4ccccc4NC(=O)CCN4CCOCC4)c4ccccc4o3)cc2o1,MDA-MB-468,CCK-8,1 µM,inhibition,0.34%
OCc1ccc(-c2ccn(Cc3ccccc3)n2)o1,RBE,ATP luminescence,"46 µM, 72 h",inhibition,47%
Cc1n[nH]c2ccc3nc(-c4ccc(C(=O)N(C)CCN(C)C)cc4)c4c(c3c12)CCCCC4,MV4-11,resazurin,72 h,GI50,522 nM
CCN(Cc1ccc(C)cc1)c1ccc(CO)c(Cl)c1,RBE,ATP luminescence,"46 µM, 72 h",inhibition,95%
O=C(/C=C/c1cccc(C(=O)NO)c1)NO,HBL1,ATP luminescence,"0.1 µM, 5 days",viability,119%
C[C@H](Nc1ccc2c(c1)OCCn1cc(N3C(=O)OC[C@H]3C(F)F)nc1-2)C(N)=O,MDA-MB-361,ATP luminescence,5 days,EC50,7.5 nM
O=C(Nc1ccccc1/N=c1\cc(-c2ccc3c(c2)OCO3)oc2ccccc12)N1CCNCC1,MDA-MB-468,CCK-8,1 µM,inhibition,-5.89%
NC(=O)c1ccc(-c2nc3ccc4[nH]ncc4c3c3c2CCCC3)cc1,MV4-11,resazurin,72 h,GI50,57 nM
CC(C)(C)[C@H](N)C(=O)Nc1ccccc1/N=c1\cc(-c2ccc3c(c2)OCCO3)oc2cc(F)ccc12,MDA-MB-468,CCK-8,1 µM,inhibition,-0.62%
OCc1ccc(-c2nn(Cc3ccccc3F)c3ccccc23)o1,RBE,ATP luminescence,"46 µM, 72 h",inhibition,68%
CN(C)CCNC(=O)c1ccc(-c2nc3ccc4[nH]ncc4c3c3c2CCCCC3)cn1,MV4-11,resazurin,72 h,GI50,146 nM
O=C(Nc1ccccc1/N=c1\cc(-c2ccc3c(c2)OCCO3)oc2cc(F)ccc12)N1CCOCC1,MDA-MB-468,CCK-8,1 µM,inhibition,-2.71%
